pIC50: −log10 of the molar value. The source made the active and inactive calls. No cut-off for these calls is given here.

In experiment [1] the target is Apoptosis regulator Bcl-2 (Homo sapiens, UniProt P10415). The experiment is described as follows: Inhibition of biotinylated Bim peptide (81 to 106 residues) binding to His-tagged human Bcl-2 expressed in Escherichia coli BL21 (DE3) cells preincubated for 1 hr followed by biotinylated Bim peptide addition measured after 2 hrs by ELISA. The essentials:
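Inhibitor serially diluted (100–0.1 µM) from 10 mM DMSO stock, preincubated 1 h with 200 nM His-tagged protein in PBS (final DMSO 4%), then added 2 h to streptavidin plates holding biotin-Bim (plated at 0.09 mg/mL). Incubations at 4 °C. Detection with HRP anti-His, TMB 30 min, H2SO4 stop, A450. IC50 averaged from three independent experiments, with SD.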
Background: ELISA stands for enzyme-linked immunosorbent assay.

Experiment [2] concerns the target T1, Protein cereblon/Induced myeloid leukemia cell differentiation protein Mcl-1 (Homo sapiens, UniProt Q07820+Q96SW2). In words: Induction of CRBN-mediated Mcl-1 degradation in human HeLa cells assessed as relative abundance at 1 uM after 12 hrs by Western blot analysis (reference value: 1). Type of experiment: cell-based. (In general: Immunoblotting shows a protein as a band on a membrane.)

Experiment [3] addresses T1, Protein cereblon/Induced myeloid leukemia cell differentiation protein Mcl-1. The experiment is described as follows: Induction of CRBN-mediated Mcl-1 degradation in human HeLa cells after 12 hrs by Western blot analysis. Type of experiment: cell-based.
For experiment [4] the target is unchanged. In words: Induction of CRBN-mediated Mcl-1 degradation in human HeLa cells assessed as decrease in Mcl-1 level at 1 uM after 12 hrs by Western blot analysis relative to control. The class given is cell-based. Also noted: scale not given: the % may be the effect or the level left.
Experiment [5] has the same target. In words: Induction of CRBN-mediated Mcl-1 degradation in human HeLa cells assessed as relative abundance at 0.1 uM after 12 hrs by Western blot analysis (reference value: 1). The class given is cell-based.
For experiment [6], the target named is T2, Protein cereblon/Apoptosis regulator Bcl-2 (Homo sapiens, UniProt P10415+Q96SW2). The experiment is described as follows: Induction of CRBN-mediated Bcl-2 degradation in human HeLa cells assessed as relative abundance at 0.1 uM after 12 hrs by Western blot analysis (reference value: 1). Type of experiment: cell-based.
T2 sequence (P10415 whole entry, looked up): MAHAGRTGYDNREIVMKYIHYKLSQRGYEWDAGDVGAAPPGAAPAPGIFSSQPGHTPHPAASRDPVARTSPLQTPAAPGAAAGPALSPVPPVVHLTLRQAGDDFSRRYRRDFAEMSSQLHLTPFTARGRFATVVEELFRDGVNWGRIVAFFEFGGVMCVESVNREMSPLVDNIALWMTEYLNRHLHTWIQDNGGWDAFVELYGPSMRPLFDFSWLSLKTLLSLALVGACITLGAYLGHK
T2 sequence (Q96SW2 whole entry, looked up): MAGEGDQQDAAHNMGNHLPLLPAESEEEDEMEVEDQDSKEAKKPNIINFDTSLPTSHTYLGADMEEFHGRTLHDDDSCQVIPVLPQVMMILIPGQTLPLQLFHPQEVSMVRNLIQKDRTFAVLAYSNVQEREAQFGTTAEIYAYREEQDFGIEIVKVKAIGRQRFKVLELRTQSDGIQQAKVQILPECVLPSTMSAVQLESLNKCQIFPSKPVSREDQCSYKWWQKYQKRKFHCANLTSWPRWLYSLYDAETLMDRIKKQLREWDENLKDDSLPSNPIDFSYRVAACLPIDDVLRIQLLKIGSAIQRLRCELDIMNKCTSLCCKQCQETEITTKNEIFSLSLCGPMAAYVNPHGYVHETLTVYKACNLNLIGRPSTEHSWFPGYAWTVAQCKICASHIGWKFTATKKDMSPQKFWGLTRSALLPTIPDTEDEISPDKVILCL
The target in experiment [7] is T1, Protein cereblon/Induced myeloid leukemia cell differentiation protein Mcl-1. The experiment is described as follows: Induction of CRBN-mediated Mcl-1 degradation in human HeLa cells assessed as relative abundance at 0.3 uM after 12 hrs by Western blot analysis (reference value: 1). Type of experiment: cell-based.
Experiment [8] has the same target. The experiment is described as follows: Induction of CRBN-mediated Mcl-1 degradation in human HeLa cells assessed as relative abundance at 3 uM after 12 hrs by Western blot analysis (reference value: 1). Type of experiment: cell-based.
For experiment [9] the target is unchanged. In words: Induction of CRBN-mediated Mcl-1 degradation in human HeLa cells at 10 uM by Western blot analysis. Particulars: TDE = time-dependent effect. Type of experiment: cell-based.
The target is the same in experiment [10]. The experiment is described as follows: Induction of CRBN-mediated Mcl-1 degradation in human HeLa cells assessed as relative abundance at 10 uM measured at 2 hrs by Western blot analysis (reference value: 1). Type of experiment: cell-based. The essentials:
(§1)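 HeLa cells in DMEM with 10% FBS, exposed to 10 µM compound over a 0–24 h time course. Mcl-1 and Bcl-2 detected by immunoblot (NP-40 lysis, BCA-equalized SDS-PAGE, PVDF, ECL) and quantified relative to DMSO control; mean ± s.d., n=3 independent samples.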

Experiment [11] shares this target. The experiment is described as follows: Induction of CRBN-mediated Mcl-1 degradation in human HeLa cells assessed as relative abundance at 10 uM measured at 8 hrs by Western blot analysis (reference value: 1). The class given is cell-based. The method in brief:
as §1

Experiment [12] concerns the target T2, Protein cereblon/Apoptosis regulator Bcl-2. In words: Induction of CRBN-mediated Bcl-2 degradation in human HeLa cells assessed as relative abundance at 10 uM measured at 20 hrs by Western blot analysis (reference value: 1). Type of experiment: cell-based. The essentials:
as §1

The target is the same in experiment [13]. The experiment is described as follows: Induction of CRBN-mediated Bcl-2 degradation in human HeLa cells assessed as relative abundance at 10 uM measured at 4 hrs by Western blot analysis (reference value: 1). Type of experiment: cell-based. The essentials: as §1
Experiment [14] addresses T1, Protein cereblon/Induced myeloid leukemia cell differentiation protein Mcl-1. In words: Induction of CRBN-mediated Mcl-1 degradation in human HeLa cells at 10 uM measured at 12 hrs by Western blot analysis relative to control. Type of experiment: cell-based. The method in brief:
as §1

For experiment [15] the target is unchanged. In words: Induction of CRBN-mediated Mcl-1 degradation in human K562 cells incubated for 12 hrs by Western blot analysis. The class given is cell-based. The essentials:
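K562 cells kept in RPMI1640 with 10% FBS at 37 °C, 5% CO2. After compound treatment, cells lysed in NP-40 buffer with protease inhibitors. Equal protein run on SDS-PAGE, then immunoblotted; protein levels quantified from the blots.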

For experiment [16] the target is unchanged. In words: Induction of CRBN-mediated Mcl-1 degradation in human HeLa cells at 10 uM pretreated with Bcl-2 inhibitor Nap-1 followed by compound addition by Western blot analysis. Type of experiment: cell-based.
Experiment [17] has as its target T2, Protein cereblon/Apoptosis regulator Bcl-2. In words: Induction of CRBN-mediated Bcl-2 degradation in human HeLa cells assessed as reduction in Bcl-2 level at 10 uM after 12 hrs by Western blot analysis. The class given is cell-based.

T1 sequence (Q07820 whole entry, looked up): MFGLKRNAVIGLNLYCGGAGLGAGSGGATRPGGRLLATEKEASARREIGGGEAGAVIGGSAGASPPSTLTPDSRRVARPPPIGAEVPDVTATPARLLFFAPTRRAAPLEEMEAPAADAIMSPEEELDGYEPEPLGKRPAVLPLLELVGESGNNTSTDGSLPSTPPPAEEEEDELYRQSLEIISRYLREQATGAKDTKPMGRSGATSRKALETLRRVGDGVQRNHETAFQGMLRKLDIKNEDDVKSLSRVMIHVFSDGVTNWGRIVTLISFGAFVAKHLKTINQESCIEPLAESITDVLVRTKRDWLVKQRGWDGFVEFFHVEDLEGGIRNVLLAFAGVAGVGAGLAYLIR
T1 sequence (Q96SW2 whole entry, looked up): as the sequence (Q96SW2 whole entry, looked up) above
Sequence of Apoptosis regulator Bcl-2 (P10415 whole entry, the tested form may be a part): as the sequence (P10415 whole entry, looked up) above

By pIC50 is commonly meant −log10 of the IC50, conventionally taken in molar units. `O=C(CCCCC(=O)NCCN1C(=O)c2cccc3c(Sc4ccc(Br)cc4)ccc(c23)C1=O)NCCCCCCNc1cccc2c1C(=O)N(C1CCC(=O)NC1=O)C2=O` (configuration not stated): in [1], the pIC50 was 6.27. Moreover, the fold change (FC) in [2] is 0.3; in experiment [5] it was 1.1; in experiment [6], 0.9; in [7] it was 0.9; in experiment [8], 0.1; in experiment [10], 1.1. In addition, the fold change (FC) in [11] is 0.7; in experiment [12], 1; in experiment [13], 1.1. Besides, the Activity entry was “Dose-dependent effect” in [3], 70% in [4], “Tde” in experiment [9] and 80% in experiment [14]. For the same compound, the result in [15] was Active. For the same compound, the result in experiment [16] and in experiment [17] was inactive.

Source of the values: ChEMBL document CHEMBL4321796, “Proteolysis Targeting Chimeras for the Selective Degradation of Mcl-1/Bcl-2 Derived from Nonselective Target Binding Ligands” (J Med Chem, 2019).
